# Only a selection was taken, and hits are over-represented in it overall.
# PGC1a acetyl up: raises PGC1a acetylation signal in U2OS cells; U2OS PGC1a acetylation AlphaScreen, overnight; AID 651723; activation, % at 15.6 µM; actives 0.21% (n = 350,000);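 active = every replicate reaching activation of at least 50%, whatever the mean replicate activation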;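 note: hits raise the AlphaScreen acetylation signal above neutral controls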
#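 Test system: U2OS cells expressing flag-PGC1a plus GCN5; Amount: 7000 U2OS cells per well; Compound: single test concentration per compound; Incubation: compound overnight at 37 °C, each detection step 1 h RT; Signal: AlphaScreen lysate read.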
# * hit, by the source's call.
SMILES,PGC1a acetyl up
O=C(NCc1cccnc1)C1CC(=O)N(C2CCCCC2)C1 (stereo not given),-44
OC(c1ccccc1)(C1CCCCC1)C(CN1CCOCC1)c1ccccc1 (stereo not given),57*
COc1ccc(N=C2S/C(=C\c3ccc(N4CCOCC4)o3)C(=O)N2CCc2c[nH]c3ccccc23)cc1,-62
CS(=O)(=O)c1nc(-c2ccccc2)cc(C(F)(F)F)n1,-64
COc1cccc(N2C(=O)CC(N3CCC(c4nc5ccccc5[nH]4)CC3)C2=O)c1 (stereo not given),58*
COC(=O)Nc1ccc(Oc2ccccc2)cc1,-46
O=C(CSc1nnnn1-c1ccc(F)cc1)NNC(=O)c1ccco1,-44
COc1ccc(OC)c(Nc2ccc(C(=O)O)cc2[N+](=O)[O-])c1,-42
COc1ccc(Cl)cc1NC(=O)NCC1CCN(C(=O)OC(C)(C)C)CC1,-50
O=C(CN(Cc1ccc2c(c1)OCO2)C(=O)CNS(=O)(=O)c1ccccc1)NCc1ccco1,-46
CN1[C@@H]2CC(OC(=O)[C@H](CO)c3ccccc3)C[C@H]1[C@@H]1O[C@@H]12 (stereo not given in full),-58
Cn1c(CN2CCCC2)nc2cc(NC(=O)COc3ccc(Cl)cc3)ccc21,-52
C=CC(=O)NC(C)(C)Cc1ccccc1,-44
CCCNC(=O)[C@H]1[C@H](CO)[C@H]2Cn3c(ccc(-c4ccccc4)c3=O)[C@H]2N1C(=O)C1CC1,-41
Cc1ccc(S(=O)(=O)N2CCN(S(=O)(=O)c3ccc(C)cc3)C2c2ccccc2)cc1,110*
C#CC(=O)N(c1cccc(OC)c1)C(C(=O)NC1CCCC1)c1cccs1 (stereo not given),-93
COC1=CC(=O)C=C(OC)C1=O,107*
C[C@H](CO)N1C[C@H](C)[C@@H](CN(C)Cc2ccc3c(c2)OCO3)Oc2cc(Br)ccc2S1(=O)=O,51*
CC(C)NC(=O)N(C)C[C@H]1OCCCC[C@@H](C)Oc2ccc(NC(=O)CCCN(C)C)cc2C(=O)N([C@@H](C)CO)C[C@@H]1C,-51
C[C@H](CO)N1C[C@H](C)[C@@H](CN(C)Cc2ccccc2F)Oc2ncc(Br)cc2C1=O,-64
Cn1nc(-c2ccccn2)nc2c(=O)n(C)c(=O)nc1-2,-80
CCOC(=O)c1ccc(NC(=O)c2nc(S(=O)(=O)Cc3ccccc3)ncc2Cl)cc1,78*
O=C(O)CSc1nnc(COc2cccc3ccccc23)o1,-42
O=C(N/N=C/C(Br)=C/c1ccccc1)c1cccs1,166*
Cc1cc(C)cc(NC(=O)c2ccc([N+](=O)[O-])o2)c1,247*
SMILES,PGC1a acetyl up
CC(C)C#Cc1ccc2c(c1)O[C@@H](CN(C)Cc1ccccc1)[C@@H](C)CN([C@@H](C)CO)S2(=O)=O,-99
Cc1ccc(NC(=O)c2ccc([N+](=O)[O-])o2)cc1C,90*
C(=N\Nc1nc2ccccc2[nH]1)/c1ccc2ncccc2c1,-49
CCN1CCN(Cc2ccc(NC(=O)c3ccc(C)c(NC(=O)c4cncc(-c5cccs5)c4)c3)cc2C(F)(F)F)CC1,-69
Cc1cc(-c2ccc(Cl)cc2)n2ncnc2n1,-48
CCOc1nc(NC(=O)NS(=O)(=O)c2ccccc2F)nc(-c2ccccc2)n1,-50
CC(=O)[C@H]1CC[C@H]2[C@@H]3CC=C4C[C@@H](OS(=O)(=O)O)CC[C@]4(C)[C@H]3CC[C@]12C,-47
Cc1nnnn1/C(=C\c1ccccc1)C(=O)OCC(=O)Nc1cccc(S(=O)(=O)N(C)C)c1,96*
c1nc(NC2CCCCCC2)c2[nH]cnc2n1,-41
Cc1noc(C)c1S(=O)(=O)Nc1ccc2c(c1)C(=O)N([C@H](C)CO)C[C@H](C)[C@H](CN(C)C(=O)c1ccncc1)OCCCC[C@@H](C)O2,-41
Cc1ccc(C(=O)NNC(=O)c2cccc(Br)c2)cc1,-63
O=C(Nc1ccc(N2CCN(Cc3ccccc3F)CC2)cc1)c1ccc([N+](=O)[O-])o1,-73
Cc1occc1C(=O)N/N=C/C(Br)=C/c1ccccc1,164*
CC(=O)c1ccc(Nc2cc(C)nc3ccc(C)cc23)cc1,-40
CC(C)NC(=O)N(C)C[C@H]1OCc2cnnn2CCCC(=O)N([C@@H](C)CO)C[C@H]1C,-42
Cc1cc(NC(=O)CCS(=O)(=O)c2nc(-c3ccccc3)cc(C(F)(F)F)n2)no1,-90
COc1ccc2nc(C)cc(N/N=C/c3ccc(F)cc3)c2c1,-94
COc1cccc(-c2ccc(C3[C@@H]4CN(S(=O)(=O)c5cccc(OC)c5)C[C@H]3N4)cc2)c1 (stereo not given in full),57*
CCCCCCC(=O)Nc1ccc(C(=O)N/N=C/c2cccnc2)cc1,417*
O=Nc1c(-c2c(O)[nH]c3cc(Br)ccc23)[nH]c2ccccc12,258*
COc1ccc2nc(NCc3cccnc3)sc2c1,-56
CC(C)NC(=O)c1c(O)c2ccccc2[nH]c1=O,97*
CCOCCn1c(N2CCN(c3ccccc3)CC2)nc2c1c(=O)n(C)c(=O)n2C,54*
CCSc1ccc(NC(=O)c2cccnc2)cc1,226*
O=S(=O)(C/C(=C/CO)S(=O)(=O)c1ccccc1)c1ccccc1,112*
SMILES,PGC1a acetyl up
Cc1cc(NS(=O)(=O)c2ccc(NC(=O)CCCOc3ccccc3)cc2)no1,52*
O=C(Cc1ccc([N+](=O)[O-])cc1)N/N=C/c1ccc([N+](=O)[O-])o1,302*
Cc1noc(C)c1NC(=O)Nc1ccc2c(c1)C(=O)N([C@@H](C)CO)C[C@@H](C)[C@@H](CN(C)CC1CCCCC1)OCCCC[C@H](C)O2,-55
Cc1cc(=O)[nH]c(NN=Cc2cc(Br)ccc2O)n1,-50
Cc1cccc(NC(=O)c2ccc([N+](=O)[O-])o2)n1,66*
COc1ccc(C(NC(=O)c2c(F)c(F)c(F)c(F)c2F)c2ccccc2)cc1 (stereo not given),-85
C[C@@H]1CN([C@H](C)CO)S(=O)(=O)c2ccc(-c3cncnc3)cc2O[C@H]1CN(C)Cc1cccnc1,-50
O=C1C=CCCN1S(=O)(=O)/C=C/c1ccccc1,-59
Cc1ccc(NC(=O)c2ccc([N+](=O)[O-])o2)cc1S(=O)(=O)N1CCOCC1,191*
CCn1c2ccccc2c2cc(/C=N/NC(=O)c3ccccc3)ccc21,-43
CC(=O)n1nc2nc(C)cc(C)c2c1N,-41
COc1ccccc1C(=O)/C=C/c1ccc(N2CCCCC2)c([N+](=O)[O-])c1,187*
COc1ccccc1C(=O)Nc1ccc2c(c1)nc(CCNC(=O)c1ccco1)n2C,115*
Cc1no[n+]([O-])c1COc1cccc(/C=N/Nc2nncn2N)c1,-50
CSc1ncccc1C(=O)N1CCN(C(=O)c2ccccc2)CC1,-44
O=C(Nc1nc2cc3c(cc2s1)OCCO3)c1ccncc1,-62
O=C(Nc1cccn2ncnc12)C(Cl)Cl,-2
C[C@H]1CCCCO[C@H](CN(C)Cc2ccncc2)[C@@H](C)CN([C@@H](C)CO)C(=O)c2cc(NS(=O)(=O)c3ccccc3)ccc2O1,-73
C[C@@H]1CN([C@@H](C)CO)S(=O)(=O)c2ccc(C3=CCCCC3)cc2O[C@H]1CN(C)C,-48

# Compound activity as filed in PubChem.
